# Source: PubChem (several laboratories)
# The list is not random: actives were taken first. Their share in the collection is about 2.8%.
# AI-2 QS modul: Vibrio harveyi AI-2 quorum sensing modulation; Vibrio harveyi JMH597 AI-2 luminescence/OD600 ratio, 9 h; stronger effect = lower value; strain lacks LuxN and CqsS sensors; 0 = neutral-control median; activity change, % at 7.5 µM; hit rate 0.4% among 300,000; AID 2094; in the data active = activity change below about -75%, passing the limit was not always enough; inconclusive = no clear call, values can overlap the other calls;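 note: luminescence divided by OD600 gain over 9 h not by final OD600 alone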
# T cruzi inh: blocks replication of Trypanosoma cruzi. hit rate 1.4% among 300,000. T. cruzi beta-gal in NIH3T3, luminescence, 90 h. inhibition, % (test concentration not listed);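 active = mean inhibition across valid replicates above about 55%, limit read from the data; inconclusive = mean below that limit but half or more replicates reach it; inactive = mean below it, under half of replicates reach it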;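 note: signal also drops with host cell toxicity which is not excluded here; 0% = plate median of DMSO wells and 100% = zero luminescence signal; higher percent means less beta-gal luminescence so fewer parasites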
#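 System – NIH/3T3 host cells with β-galactosidase reporter T. cruzi · Doses – single 50 nL compound addition per well in DMSO · Reagent – 5000 T. cruzi trypomastigotes/well · Medium – Low-serum DMEM with 2% FBS · Timing – ≥90 h infection period, 3 h prior cell attachment · Evaluation – parasite load inhibition, % · Technique – GalScreen luminescence, 60 min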
# pCIP destab: p/CIP protein destabilization. F442A p/CIP-EGFP cells, EGFP fluorescence, 16 h. decrease of EGFP signal, % at 10 µM. hit rate 0.01% among 290,000. AID 1984;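 active = EGFP signal decrease of at least 30% at 10 µM or well 3 SD below plate mean, unless failing retest; inactive = the rest, including hits failing retest or dose response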
# PP1 counter: PP1-alpha (human) inhibition in PP5 counter-screen; inhibition, % at 6.7 µM; hit rate 0.9% among 320,000; purified PP1alpha, OMFP fluorescence;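 active = inhibition above the mean inhibition of all tested compounds plus 3 SD, computed separately for each screening campaign, cut at about 15% in these data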
# UBC13 polyUb: inhibitors of human UBC13 polyubiquitin chain formation; hit rate 0.47% among 330,000; inhibition, % at 20 µM; AID 485273; P61088; TR-FRET; in the data active = inhibition above about 45%, passing the limit was not always enough; inconclusive = no clear call, values can overlap the other calls
# Target sequence (P61088 whole entry, looked up): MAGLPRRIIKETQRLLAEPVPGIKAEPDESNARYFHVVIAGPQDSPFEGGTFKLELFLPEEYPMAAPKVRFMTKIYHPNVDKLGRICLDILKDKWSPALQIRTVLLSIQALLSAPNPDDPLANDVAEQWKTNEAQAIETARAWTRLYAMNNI
# Casp3 counter: counter-screen for UBC13 inhibitors: human caspase-3 inhibition. inhibition, % at 20 µM. hit rate 4% among 1,400. Recombinant caspase-3, Caspase-Glo 3/7 luminescence, 60 min. shares compounds with UBC13 polyUb;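 active = mean inhibition across replicates above about 26%, limit read from the data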;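 note: plate controls were DMSO with caspase-3 for no effect and DMSO wells lacking enzyme for full effect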
# Target sequence (P42574 whole entry, looked up): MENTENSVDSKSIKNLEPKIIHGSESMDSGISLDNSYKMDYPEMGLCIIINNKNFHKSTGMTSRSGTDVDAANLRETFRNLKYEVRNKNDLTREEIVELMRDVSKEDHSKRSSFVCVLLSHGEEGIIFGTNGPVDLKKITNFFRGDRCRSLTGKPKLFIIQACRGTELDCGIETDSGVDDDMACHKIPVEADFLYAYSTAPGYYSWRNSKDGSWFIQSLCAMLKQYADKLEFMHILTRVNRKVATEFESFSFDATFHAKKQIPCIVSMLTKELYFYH
# UBC13 conf: confirmation of human UBC13 polyubiquitin inhibitors; shares compounds with UBC13 polyUb; UBC13 polyubiquitination, TR-FRET, biochemical; inhibition, % at 10 µM; hit rate 68% among 1,400; AID 488859; in the data active = inhibition above about 45%; inconclusive = no clear call, values can overlap the other calls
# * marks the source's active call; other numbers are inactive results; ? = inconclusive; . = no result given.
SMILES,AI-2 QS modul,T cruzi inh,pCIP destab,PP1 counter,UBC13 polyUb,Casp3 counter,UBC13 conf
Clc1ccc(CSc2nc3ccncc3[nH]2)cc1,?,35,-16,-2,15,.,.
COc1ccc(C(=O)Nn2c(SCC(=O)NCC3CCCO3)nc3ccccc3c2=O)cc1 (stereo unspecified),4,5,-24,4,58*,71*,48*
Cc1nc2ccccc2c2oc(C(=O)N3CCC(N4CCCCC4)CC3)cc12,.,.,2,0,61*,0,44
COc1ccc(C=O)cc1CSc1ncccc1C(=O)O,24,-14,-12,-4,2,.,.
O=C(c1ccc(S(=O)(=O)N2CCCC2)cc1)N1CCC(CN2C(=O)c3cccc4cccc(c34)C2=O)CC1,13,53,-2,5,91*,0,95*
Brc1ccc(-c2nnc3ccc(N4CCN(c5ccccc5)CC4)nn23)cc1,8,10,-10,-2,62*,-3,18
O=C(N/N=C/c1ccccc1C(=O)O)c1ccccc1Br,37,-15,2,-7,10,.,.
O=C(NC(NC(=S)Nc1ccccc1C(=O)O)C(Cl)(Cl)Cl)c1cccc([N+](=O)[O-])c1 (stereo unspecified),23,-8,-3,3,-10,.,.
CN(C)CCCN(C(=O)c1ccc2c(c1)CCCC2)c1nc2ccc(Cl)cc2s1,13,45,-2,10,65*,2,93*
C[C@@H]1O[C@@H](Oc2c(-c3cc(O)c(O)c(O)c3)oc3cc(O)cc(O)c3c2=O)[C@H](O)[C@H](O)[C@H]1O,10,-23,2,4,50*,-5,17
O=C(CSC1=NS(=O)(=O)c2ccccc21)Nc1ccccc1,52,-39,-7,0,47*,2,18
Oc1ccc(C2=NNC(=NCc3ccc4c(c3)OCO4)SC2)c(O)c1,-9,1,3,-3,45*,0,72*
CCn1c2ccccc2c2cc(NC(=O)C(C)OC(=O)c3ccc(NC(=O)CC#N)cc3)ccc21 (stereo unspecified),.,.,.,1,-26,.,.
COC(=O)c1c(NC(=O)C(=O)N2CCCC2)sc2c1CC(C)(C)OC2,13,0,13,-5,48*,-3,100*
Cn1cncc1C#Cc1c(-c2ccc(S(C)(=O)=O)cc2)sc2ccccc12,.,.,.,.,69*,-5,50*
COc1cccc(-c2c(-c3cc(OC)cc(OC)c3)n(C)c3ccc(Br)cc23)c1,.,.,.,0,27,.,.
CCc1ccc(NC(=O)CSc2nc3ccccc3c(=O)n2CCCC(=O)NCCCN2CCOCC2)cc1,40,11,-4,-3,17,.,.
C#CCOCCOCCOCCNc1nc(N2CCN(C(=O)[C@H](Cc3ccc(O)cc3)n3cc([C@@H](N)CC(C)C)nn3)CC2)nc(N2CCN(C(=O)[C@H](Cc3cc4ccccc4[nH]3)n3cc([C@@H](N)CC(C)C)nn3)CC2)n1,13,-13,2,11,80*,-4,62*
COc1cc(/C=C/c2cc[n+](C)cc2)ccc1OCC(=O)Nc1ccc(Cl)c(Cl)c1,21,12,-2,12,103*,-1,116*
CCO[C@H]1OC(C(=O)NCc2ccccc2)=C[C@@H](c2ccccc2)[C@@H]1CCCO,24,-7,0,1,50*,0,10
C#CCOCCOCCOCCNc1nc(N2CCN(C(=O)CCCCCCCCCCNC(=O)[C@H](CCCCN)n3cc(C[C@@H](C)CC)nn3)CC2)nc(N2CCN(C(=O)CCCCCCCCCCNC(=O)[C@H](CCCN=C(N)N)n3cc(C[C@@H](C)CC)nn3)CC2)n1,.,.,.,68*,125*,-1,125*
O=C(Cc1ccc2c(c1)OCO2)NN=Cc1ccc([N+](=O)[O-])o1,.,.,.,.,-19,.,.
CCOC(=O)c1cccc(Nc2nc(-c3cccnc3)nc3ccccc23)c1,21,32,-33,10,60*,-4,70*
COc1cc2c(C#CCCCO)c(-c3ccsc3)oc(=O)c2cc1OC,.,.,.,.,17,.,.
CCCCN(C)CCNC(=O)c1ccc(Cn2c(=S)[nH]c3ccc(Br)cc3c2=O)cc1,27,77*,9,0,48*,34*,48*
SMILES,AI-2 QS modul,T cruzi inh,pCIP destab,PP1 counter,UBC13 polyUb,Casp3 counter,UBC13 conf
CCCC(=O)N(CCN1CCOCC1)c1nc2c(C)cccc2s1,19,0,-1,3,69*,-5,73*
O=C(NCCCN1CCCCC1)C1CCN(c2ncnc3c2nc2n3CCCCC2)CC1,7,-2,-5,-3,73*,-1,86*
O=C(COC(=O)CCCCCN=C1NS(=O)(=O)c2ccccc21)Nc1ccc(Cl)c(Cl)c1,14,10,-6,0,49*,-6,39
Oc1ccc(NC(=S)N=Nc2c(O)[nH]c3ccccc23)cc1,31,-35,-7,-5,92*,6,103*
Cc1c(NC(=O)CCCCCN2C(=O)c3ccccc3C2=O)c(=O)n(-c2ccccc2)n1C,6,7,-12,1,106*,0,110*
CC(=O)NN1CCc2cc3ccc(C)cc3nc21,-1,5,-4,1,5,.,.
COc1cc(/C=C/C(=O)O)ccc1OS(=O)(=O)c1c(C)cc(C)cc1C,.,.,.,-1,-12,.,.
OC(CNCC1CCCO1)COc1ccc(OCC(O)CNCC2CCCO2)cc1 (stereo unspecified),29,-11,-5,-4,-7,.,.
COC(CN(C)C(=O)C1CCCN(S(=O)(=O)c2ccc3c(c2)oc(=O)n3C)C1)OC (stereo unspecified),26,-5,0,-2,-8,.,.
COc1ccc(CC(=O)Nc2ccccc2NC(=O)Cc2ccc(OC)cc2)cc1,18,-3,-11,0,-1,.,.
CN1CCN(C2CCN(Cc3ccc(O)c4ncccc34)CC2)CC1,.,.,.,-1,60*,-1,70*
COc1ccc(-c2nn(-c3ccccc3)cc2/C=N/N=C(N)N)cc1OC,12,12,-3,9,51*,-5,67*
Nc1no[n+]([O-])c1-c1ccccc1,22,0,-11,-5,-12,.,.
CC(=O)c1ccc(OCCCC(=O)NNC(=O)c2ccccn2)cc1,.,.,.,-7,76*,-3,66*
CN(C)c1ccc(CNS(=O)(=O)c2ccc3c(c2)NC(=O)CS3)cc1,35,-18,-10,-4,-5,.,.
COc1ccc(C2C(C(=O)N3CCC(C(N)=O)CC3)CC(=O)N2c2ccc(OC)cc2)cc1 (stereo unspecified),5,-9,-1,-3,-11,.,.
